ChEMBL document CHEMBL2434891, “Design, synthesis, and in vitro cancer cell growth inhibition evaluation and antimalarial testing of trioxanes installed in cyclic 2-enoate substructures” (Eur J Med Chem, 2013)
In brackets after ≈: the same amount, converted by molar mass. Activity calls are given as the source filed them. No cut-off for these calls is given here.

Key:
MV4-11 = assay: Antiproliferative activity against human MV4-11 cells after 72 hrs by MTT assay; assay type: functional, cell-based; details: MV4-11, 72 h
[1] = Binding affinity to hemin assessed as complexation of hemin-endoperoxides in 0.1 M tris buffer at pH 9 at 25 to 500 uM after 24 hrs by UV-vis absorption spectroscopy
How it was run: (§1)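 Hemin held at 6 µM with compound at 0–500 µM in 60% 0.1 M Tris buffer (pH 9.0) and 40% DMSO. Mixtures incubated 12 h or 24 h.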

[2] = Binding affinity to hemin assessed as hemin-induced oxidative damage in 0.1 M tris buffer at pH 9 at 25 to 500 uM after 2 hrs by UV-vis absorption spectroscopy in presence of methylene blue
How it was run: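 Methylene blue (10 µM) used as substrate for heme-catalysed oxidation. Compound incubated 2 h at 37 °C with hemin (6 µM) and methylene blue in 60% 0.1 M Tris buffer (pH 9.0) and 40% DMSO. Mixture absorbance then read by UV–vis spectrophotometry.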

A549 = assay: Cytotoxicity against human A549 cells after 72 hrs by SRB assay; assay type: functional, cell-based; details: A549, 72 h
How it was run: (§2)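 Adherent cells grown at 37 °C and 5% CO2. Seeded at 1×10^4/well 24 h before dosing, then 72 h at 10–0.01 µg/mL final. Fixed with cold 50% TCA, stained with 0.4% SRB, dye extracted in 10 mM Tris, read at 540 nm.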

[3] = Binding affinity to hemin assessed as complexation of hemin-endoperoxides in 0.1 M tris buffer at pH 9 at 25 to 500 uM after 12 hrs by UV-vis absorption spectroscopy; how it was run: as §1
BALB/3T3 = assay: Cytotoxicity against mouse BALB/3T3 cells after 72 hrs by SRB assay; assay type: cell-based; details: BALB/3T3, 72 h
How it was run: as §2, with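 “CO2. A549 and HCT116 were in RPMI 1640/OptiMEM (50:50) with 5% FBS; BALB/3T3 in Dulbecco medium with 10% FBS and pyruvate.” for “CO2.”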

HCT-116 = assay: Cytotoxicity against human HCT116 cells after 72 hrs by SRB assay; assay type: functional, cell-based; details: HCT-116, 72 h; how it was run: as §2
L6 = assay: Cytotoxicity against rat L6 cells after 70 hrs by alamar blue assay; details: L6, 70 h
Plasmodium falciparum = assay: Antimalarial activity against erythrocytic stage of Plasmodium falciparum NF54 infected in RBC after 48 hrs by [3H]-hypoxanthine incorporation assay; assay type: functional, organism-based

COc1cccc(C2C[C@]34OO[C@](C)(C=C3C(=O)O2)C(C)O4)c1 (stereo partly drawn)
IC50 (MV4-11): 7.76 µM

COc1ccc(C2O[C@]34CC(c5ccc(OC)c(OC)c5)OC(=O)C3=C[C@@]2(C)OO4)cc1 (stereo partly drawn)
IC50 (MV4-11): 4.38 µM

COC(=O)C1=C[C@]23CCCC[C@@H]2O[C@@]1(C)OO3
IC50 (MV4-11): 8.08 µM

COc1ccc(C2O[C@]34CC(c5ccc(C(F)(F)F)cc5)OC(=O)C3=C[C@@]2(C)OO4)cc1 (stereo partly drawn)
IC50 (MV4-11): 4.84 µM

COc1ccc(C2O[C@]34CC(c5ccc(Cl)cc5)OC(=O)C3=C[C@@]2(C)OO4)cc1 (stereo partly drawn)
IC50 (MV4-11): 4.31 µM

COc1ccc(C2C[C@]34OO[C@](C)(C=C3C(=O)O2)C(c2ccc([N+](=O)[O-])cc2)O4)cc1OC (stereo partly drawn)
Activity [1]: Active
Activity [2]: Active
IC50 (A549): 7.73 µM
Activity [3]: Active
IC50 (BALB/3T3): 7.2 µM
IC50 (HCT-116): 6.79 µM
IC50 (MV4-11): 0.911 µM

CC1O[C@]23CC(c4cccc(Cl)c4)OC(=O)C2=C[C@@]1(C)OO3 (stereo partly drawn)
IC50 (MV4-11): 7.31 µM

C[C@]12C=C3C(=O)OC(c4ccc(C(F)(F)F)cc4)C[C@@]3(OO1)OC2c1ccc(Br)cc1 (stereo partly drawn)
IC50 (MV4-11): 5.51 µM

COc1ccc(C2O[C@]34CC(c5ccccc5)(c5ccccc5)OC(=O)C3=C[C@@]2(C)OO4)cc1 (stereo partly drawn)
IC50 (L6): 1.9 µg/mL (≈ 4.16 µM)
IC50 (Plasmodium falciparum): 4.2 µg/mL (≈ 9.2 µM)
IC50 (MV4-11): 3.78 µM

COc1ccc(C2C[C@]34OO[C@](C)(C=C3C(=O)O2)C(C)O4)cc1OC (stereo partly drawn)
IC50 (MV4-11): 11.1 µM

CC1O[C@]23CC(c4ccc(Cl)cc4)N(C(=O)OC(C)(C)C)C(=O)C2=C[C@@]1(C)OO3 (stereo partly drawn)
IC50 (A549): 7.2 µM
IC50 (BALB/3T3): 6.21 µM
IC50 (HCT-116): 7.3 µM
IC50 (MV4-11): 1.04 µM

COc1ccc(C2C[C@]34OO[C@](C)(C=C3C(=O)O2)C(c2ccccc2)O4)cc1OC (stereo partly drawn)
IC50 (L6): 0.52 µg/mL (≈ 1.27 µM)
IC50 (A549): > 24 µM
IC50 (Plasmodium falciparum): 3.28 µg/mL (≈ 7.99 µM)
IC50 (BALB/3T3): 10.1 µM
IC50 (HCT-116): 11.7 µM
IC50 (MV4-11): 0.901 µM

C[C@]12C=C3C(=O)OC(c4ccccc4Br)C[C@@]3(OO1)OC2c1ccc([N+](=O)[O-])cc1 (stereo partly drawn)
IC50 (A549): 11.6 µM
IC50 (BALB/3T3): 7.53 µM
IC50 (HCT-116): 7.08 µM
IC50 (MV4-11): 0.837 µM

C[C@]12C=C3C(=O)OC(c4ccccc4)(c4ccccc4)C[C@@]3(OO1)OC2c1ccc([N+](=O)[O-])cc1 (stereo partly drawn)
IC50 (L6): 3.49 µg/mL (≈ 7.4 µM)
IC50 (Plasmodium falciparum): 5.25 µg/mL (≈ 11.1 µM)
IC50 (MV4-11): 3.79 µM

CC1O[C@]23CC(c4ccc(F)cc4)OC(=O)C2=C[C@@]1(C)OO3 (stereo partly drawn)
IC50 (MV4-11): 6.89 µM

C[C@]12C=C3C(=O)OC(c4ccc(C(F)(F)F)cc4)C[C@@]3(OO1)OC2c1ccccc1 (stereo partly drawn)
IC50 (A549): 10.9 µM
IC50 (BALB/3T3): 9.01 µM
IC50 (HCT-116): 7.43 µM
IC50 (MV4-11): 0.779 µM

COC(=O)c1ccc(C2O[C@]34CC(c5ccccc5)(c5ccccc5)OC(=O)C3=C[C@@]2(C)OO4)cc1 (stereo partly drawn)
IC50 (L6): 1.67 µg/mL (≈ 3.45 µM)
IC50 (Plasmodium falciparum): 5.62 µg/mL (≈ 11.6 µM)
IC50 (MV4-11): 2.99 µM

CC1O[C@]23CC(c4ccc(C(F)(F)F)cc4)OC(=O)C2=C[C@@]1(C)OO3 (stereo partly drawn)
IC50 (A549): 13.9 µM
IC50 (BALB/3T3): 12.5 µM
IC50 (HCT-116): 9.49 µM
IC50 (MV4-11): 0.895 µM

CC(C)(C)OC(=O)N1C(=O)C2=C[C@@]3(C)OO[C@]2(CC1c1ccc(Cl)cc1)OC3c1ccc([N+](=O)[O-])cc1 (stereo partly drawn)
IC50 (L6): 1.16 µg/mL (≈ 2.19 µM)
IC50 (A549): 6.22 µM
IC50 (Plasmodium falciparum): 1.97 µg/mL (≈ 3.72 µM)
IC50 (BALB/3T3): 6.67 µM
IC50 (HCT-116): 5.54 µM
IC50 (MV4-11): 0.501 µM

C[C@]12C=C3C(=O)OC(c4ccc(Cl)cc4)C[C@@]3(OO1)OC2c1ccc(Br)cc1 (stereo partly drawn)
IC50 (MV4-11): 4.21 µM

CC1O[C@]23CC(c4ccc(Br)cc4)OC(=O)C2=C[C@@]1(C)OO3 (stereo partly drawn)
IC50 (A549): 13 µM
IC50 (BALB/3T3): 12 µM
IC50 (HCT-116): 9.2 µM
IC50 (MV4-11): 0.98 µM

C[C@]12C=C3C(=O)OC(c4ccccc4)(c4ccccc4)C[C@@]3(OO1)OC2c1ccc(Cl)cc1 (stereo partly drawn)
IC50 (L6): 2.03 µg/mL (≈ 4.4 µM)
IC50 (Plasmodium falciparum): 9.88 µg/mL (≈ 21.4 µM)
IC50 (MV4-11): 3.6 µM

COc1ccc(C2O[C@]34CC(c5ccccc5)CC(=O)C3=C[C@@]2(C)OO4)cc1 (stereo partly drawn)
IC50 (MV4-11): 6.5 µM

CC(C)(C)OC(=O)N1C(=O)C2=C[C@@]3(C)OO[C@]2(CC1c1ccc(Cl)cc1)OC3c1ccccc1 (stereo partly drawn)
IC50 (A549): 6.66 µM
IC50 (BALB/3T3): 5.46 µM
IC50 (HCT-116): 6.02 µM
IC50 (MV4-11): 0.517 µM

COc1ccc(C2O[C@]34CC(c5ccc(Cl)cc5)N(C(=O)OC(C)(C)C)C(=O)C3=C[C@@]2(C)OO4)cc1 (stereo partly drawn)
IC50 (A549): 6.32 µM
IC50 (BALB/3T3): 6.87 µM
IC50 (HCT-116): 5.56 µM
IC50 (MV4-11): 0.661 µM

C[C@]12C=C3C(=O)OC(c4cccc(Cl)c4)C[C@@]3(OO1)OC2c1ccc([N+](=O)[O-])cc1 (stereo partly drawn)
Activity [1]: Active
Activity [2]: Active
Activity [3]: Active
IC50 (MV4-11): 3.91 µM

COc1ccc(C2C[C@]34OO[C@](C)(C=C3C(=O)O2)C(c2ccc([N+](=O)[O-])cc2)O4)cc1 (stereo partly drawn)
IC50 (A549): 8.44 µM
IC50 (BALB/3T3): 7.36 µM
IC50 (HCT-116): 7.5 µM
IC50 (MV4-11): 0.735 µM

C[C@]12C=C3C(=O)OC(c4ccc(Cl)cc4)C[C@@]3(OO1)OC2c1ccc([N+](=O)[O-])cc1 (stereo partly drawn)
Activity [1]: Active
Activity [2]: Active
IC50 (A549): 8.28 µM
Activity [3]: Active
IC50 (BALB/3T3): 8.21 µM
IC50 (HCT-116): 7.37 µM
IC50 (MV4-11): 0.593 µM

C[C@]12C=C3C(=O)CCC[C@@]3(OO1)OC2c1ccc([N+](=O)[O-])cc1 (stereo partly drawn)
IC50 (MV4-11): > 31 µM

COc1ccc(C2O[C@]34CC(c5ccc(F)cc5)OC(=O)C3=C[C@@]2(C)OO4)cc1 (stereo partly drawn)
IC50 (L6): 0.5 µg/mL (≈ 1.26 µM)
IC50 (A549): 11.8 µM
IC50 (Plasmodium falciparum): 1.68 µg/mL (≈ 4.22 µM)
IC50 (BALB/3T3): 9.06 µM
IC50 (HCT-116): 8.08 µM
IC50 (MV4-11): 0.582 µM

COc1ccc(C2O[C@]34CCCC(=O)C3=C[C@@]2(C)OO4)cc1 (stereo partly drawn)
IC50 (L6): 4.5 µg/mL (≈ 14.9 µM)
IC50 (Plasmodium falciparum): 3.41 µg/mL (≈ 11.3 µM)
IC50 (MV4-11): > 33 µM

C[C@]12C=C3C(=O)CC(c4ccccc4)C[C@@]3(OO1)OC2c1ccc([N+](=O)[O-])cc1 (stereo partly drawn)
IC50 (L6): 5.6 µg/mL (≈ 14.2 µM)
IC50 (Plasmodium falciparum): 3.1 µg/mL (≈ 7.88 µM)
IC50 (MV4-11): 6.53 µM
